Source: PubChem (several laboratories)
Apaf-1 inh: inhibitors of human Apaf-1 apoptosome, primary screen, biochemical, DEVD-Rh110 fluorescence, uHTS. AID 489030, 2010. reconstituted apoptosome caspase-3 activity. 330,000 compounds, 0.71% hits. Apoptotic protease-activating factor 1 (Homo sapiens), O14727. inhibition, % at 20 µM; active = inhibition of at least 40% at 20 µM;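 note: plate controls were DMSO wells for no effect and DEVD-CHO caspase inhibitor wells for full effect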
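Medium: Hepes buffer, pH 7.5 / System: biochemical Apaf-1 apoptosome reconstitution / Measured by: Rh110 fluorescence, excitation 480 nm, emission 540 nm / Times: compound with Apaf-1, dATP, procaspase-3 30 min, then 50 min reaction, room temperature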
Rin1 Abl inh: inhibitors of Rin1-Abl protein binding, primary screen, biochemical, TR-FRET; Tyrosine-protein kinase ABL1 (Homo sapiens) + Ras and Rab interactor 1 (Homo sapiens), …; inhibition, % at 7.35 µM; 360,000 compounds, 0.4% hits; in the data active = inhibition above about 5%, passing the limit was not always enough
SUMO HTRF inh: inhibitors of in vitro SUMOylation cascade, primary screen, biochemical, HTRF, uHTS; HTRF SUMOylation assay, SAE1/SAE2 + UBC9; 290,000 compounds, 0.36% hits; inhibition, % at 35 µM; in the data active = inhibition above about 50%, passing the limit was not always enough
Target sequence (P63279 whole entry, looked up): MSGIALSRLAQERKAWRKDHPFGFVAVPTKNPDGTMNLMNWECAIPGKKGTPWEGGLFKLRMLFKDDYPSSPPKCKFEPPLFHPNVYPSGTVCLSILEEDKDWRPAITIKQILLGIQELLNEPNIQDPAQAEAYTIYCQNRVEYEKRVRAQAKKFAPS
UBC13 polyUb: UBC13 polyubiquitin chain formation inhibitors, primary screen, biochemical, TR-FRET, uHTS. Ubiquitin-conjugating enzyme E2 N (Homo sapiens), P61088. AID 485273, 2010. 330,000 compounds, 0.47% hits. inhibition, % at 20 µM; in the data active = inhibition above about 45%, passing the limit was not always enough
Target sequence (P61088 whole entry, looked up): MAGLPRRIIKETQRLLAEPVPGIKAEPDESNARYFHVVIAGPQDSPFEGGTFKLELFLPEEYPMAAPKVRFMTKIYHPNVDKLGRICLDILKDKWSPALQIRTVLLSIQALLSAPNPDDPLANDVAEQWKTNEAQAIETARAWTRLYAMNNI
PAD4 inh: human PAD4 inhibitors, primary screen, biochemical, fluorescence polarization, 1536-well format. 330,000 compounds, 0.41% hits. inhibition, % at 6.36 µM. recombinant PAD4, RCA probe fluorescence polarization. AID 485272, 2010;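 active = percent inhibition above a cutoff equal to the mean of all tested compounds plus 3 SD, cut at about 15% in these data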;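 note: 0% = PAD4 with RCA probe and DMSO and 100% = probe without PAD4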
GSTO1 inh: inhibitors of recombinant GSTO1, primary screen, counter-screen for RBBP9 inhibitor project, biochemical, fluorescence polarization | Glutathione S-transferase omega-1 (Homo sapiens), P78417 | activity-based probe fluorescence polarization | inhibition, % at 5.96 µM | 300,000 compounds, 1.1% hits | AID 1974, 2009;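 active = inhibition above the campaign mean inhibition plus 3 SD, cut at about 35% in these data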;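 note: 0% = GSTO1-1 with DMSO and 100% = wells lacking GSTO1-1 enzyme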
Target sequence (P78417 whole entry, looked up): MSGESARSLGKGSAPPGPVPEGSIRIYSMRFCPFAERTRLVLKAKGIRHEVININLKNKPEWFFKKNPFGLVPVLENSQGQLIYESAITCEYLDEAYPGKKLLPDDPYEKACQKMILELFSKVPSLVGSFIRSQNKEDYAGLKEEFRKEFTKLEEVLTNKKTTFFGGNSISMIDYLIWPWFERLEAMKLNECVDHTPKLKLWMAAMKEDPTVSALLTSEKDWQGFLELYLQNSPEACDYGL
Rin1-Abl confirm: Rin1-Abl binding inhibitor retest, confirmation, biochemical, TR-FRET | purified proteins | shares compounds with Rin1 Abl inh | AID 602124, 2011 | 1,300 compounds, 49% hits | inhibition, % at 7.35 µM
GFP quench: GFP fluorescence inhibitors and quenchers, artefact control for Rin1-Abl interaction inhibitor project, biochemical; shares compounds with Rin1 Abl inh; inhibitors/quenchers counterscreen; inhibition, % at 6.75 µM; 1,300 compounds, 8.5% hits; AID 602125, 2011;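 note: ABL1-eGFP fusion protein alone without its partner RIN1-SBP; 0% = protein with vehicle and 100% = wells lacking protein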
GFP quench dose: GFP fluorescence inhibitors and quenchers, dose response, artefact control for Rin1-Abl interaction inhibitor project, biochemical; shares compounds with Rin1 Abl inh; 230 tested, under 10 active; GFP fluorescence interference/quenching counterscreen; IC50, µM; call rule not given here;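 note: ABL1-eGFP fusion protein alone without its RIN1 binding partner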
Active calls of the source: *; x = no result shown. Compounds with a hit are over-represented: about 2.2% of the library has one in this group of screens. Cut-off read from the data, not from the text of the source, unless noted: active = inhibition above about 6.5%; inactive = the rest.

SMILES	Apaf-1 inh	Rin1 Abl inh	SUMO HTRF inh	UBC13 polyUb	PAD4 inh	GSTO1 inh	Rin1-Abl confirm	GFP quench	others
CCC(=O)Oc1ccc2c(=O)c(-c3ccc4ccccc4n3)c(CC)oc2c1C	14	1	1	1	0	9	x	x
Cn1c(=O)c(NC2CCCCC2)c2c3c(cccc31)C(=O)c1ccccc1-2	4	-5	25	-43	x	x	x	x
COc1ccccc1/C=N/Nc1cc(C)nc2ccc(C)cc12	22	0	8	-6	6	-1	x	x
Cc1ccc(S(=O)(=O)N2CCN(C(=O)c3ccnn3C)CC2)cc1C	-4	3	6	-3	-4	2	x	x
O=C(COC(=O)c1cccnc1)c1ccc(Cl)cc1	-23	0	7	11	0	21	x	x
C/C(=N\NC(=O)c1ccc2c(c1)OCCO2)c1ccccc1	-5	6.5*	21	4	0	-2	-3	-2
Cc1cc(C(=O)O)ccc1N/C=C1\CCCC(C)C1=O (configuration not stated)	2	-3	4	-8	-5	6	x	x
COc1ccc(CN=Cc2c(O)[nH]c3ccccc23)cc1	19	-2	10	2	-1	3	x	x
Cc1cc2cc(CNC(=S)Nc3ccc(OC(F)(F)F)cc3)ccc2[nH]1	1	6.1*	-9	-5	-4	-1	2	0
CN(CC(=O)Nc1ccccc1C(F)(F)F)CC(=O)N1CCCCCC1	13	0	x	0	-1	x	x	x
O=c1[nH]c(/C=C\c2ccc(O)c(O)c2)nc(O)c1[N+](=O)[O-]	-3	8.3*	9	-24	x	x	8.2*	6
COc1cc(OC)c2c(c1O)OC(c1ccccc1)CC2=O (configuration not stated)	-18	16*	13	-11	4	24	9.2*	2
CCOC(=O)CCCCCC(=O)Nc1ccc2c(c1)C(=O)N([C@H](C)CO)C[C@H](C)[C@@H](CN(C)C(=O)Nc1ccc(OC)cc1)O2	12	16*	x	7	-1	x	13*	0
COc1ccc(COC(=O)C2=C(C)NC(=O)NC2c2cccc(OC)c2OC)cc1 (configuration not stated)	2	7.2*	11	0	2	1	3	0
COc1cc(N(Cc2ccccc2)Cc2ccccc2)c2ncn(C(C)C)c2c1	11	1	x	10	-1	x	x	x
Cc1cc(=O)oc2cc(OCC3CC(c4ccc(Br)cc4)=NO3)ccc12 (configuration not stated)	19	-1	6	8	-1	5	x	x
COc1ccc(CCC(=O)NC(C)C2CCCO2)cc1 (configuration not stated)	-3	-1	3	-3	-5	-3	x	x
O=C(NCc1ccccc1)C1Cc2c(-c3cccc(F)c3)ccnc2O1 (configuration not stated)	x	0	x	x	x	x	x	x
CCCCC1=C(C(=O)OCC)C(C(=O)OCC)Oc2ccccc21 (configuration not stated)	15	2	x	x	7	x	x	x
CC(OC(=O)c1c[nH]c2ccccc12)C(=O)N1CCCC1 (configuration not stated)	-3	4	x	8	-1	x	x	x
CCCCNC(=O)Cn1c(=O)c2c(ncn2CCC(C)C)n(Cc2ccccc2)c1=O	10	20*	9	3	1	11	-1	0
CC(C)C[C@H]1CNC(=S)N1C[C@H]1CCCN1C[C@H](Cc1ccc(O)cc1)N1C[C@H](CC(C)C)N(CCc2ccccc2)C1=S	x	7	x	x	x	x	x	x
COc1ccc(S(=O)(=O)N(C)C[C@H]2Oc3ccc(NC(=O)CCC(F)(F)F)cc3C(=O)N([C@H](C)CO)C[C@@H]2C)cc1	8	16*	x	-13	-1	x	15*	-1
CCOC(=O)c1ccc(NC(=O)COc2ccccc2CNC2CCCC2)cc1	12	31*	11	23	2	0	34*	0	GFP quench dose=>68
CCNc1nc(N2CCCCC2)nc(-n2nnc(C(=O)OCC)c2C)n1	5	5.8*	22	4	5	-3	2	1
SMILES	Apaf-1 inh	Rin1 Abl inh	SUMO HTRF inh	UBC13 polyUb	PAD4 inh	GSTO1 inh	Rin1-Abl confirm	GFP quench	others
O=C(Nc1ccc(S(=O)(=O)Nc2ccccc2)cc1)C1CC1	0	11*	1	6	x	x	0	-1
O=C(CCc1ccc(S(=O)(=O)N2CCOCC2)cc1)N/N=C/c1ccc(O)c(O)c1O	8	13*	20	10	-1	30	11*	9.4*
O=C(c1ccco1)N(c1ccccn1)c1ccccn1	20	-3	22	-7	-5	-2	x	x
CC(=O)Nc1ccc(-c2ccnc3c2CC(C)(C(=O)NCc2ccc(N4CCN(C)CC4)cc2)O3)cc1 (configuration not stated)	x	8.7*	x	x	x	x	6.6*	0
CC(=O)N1CCN(C(=O)c2ccccc2NS(=O)(=O)c2ccc(F)cc2)CC1	-4	2	x	-2	1	x	x	x
Cc1ccc(C2=NC(=O)/C(=C/c3cc(O)c(O)c(Br)c3)S2)cc1	22	8.5*	45	-22	x	x	15*	41*
O=C(CSc1nnc(Cn2c(=O)sc3ccccc32)n1-c1ccccc1)Nc1nccs1	-8	9.6*	3	6	5	0	3	2
CC(=O)N1CCN(C(=O)COC(=O)c2oc3ccccc3c2C)CC1	-5	-1	x	10	1	x	x	x
N#Cc1ccccc1COC(=O)c1cccc(S(=O)(=O)N2CCCC2)c1	-1	0	x	8	4	x	x	x
CC(=O)Nc1cccc(-c2ccnc3c2CC(C)(C(=O)Nc2ccc(Cl)cc2)O3)c1 (configuration not stated)	x	-1	x	x	x	x	x	x
Cc1ccc(-n2c(SCC(=O)NCc3ccco3)nnc2-c2cccnc2)cc1	4	7.4*	6	1	-3	9	8.4*	-4
C#CCOCCOCCOCCNc1nc(N2CCOCC2)nc(N2CCN(C(=O)[C@H](Cc3cc4ccccc4[nH]3)n3cc([C@@H](N)C(C)CC)nn3)CC2)n1 (some centres not stated)	18	4	-12	26	2	2	x	x
CSc1ccc(CN2CCCN(C)CC2)cc1	-2	-2	13	2	0	5	x	x
